Screening data as filed in PubChem.
A selection: hits, their analogues and other compounds. The true share with any hit is near 1.8%.
zVAD death inh = inhibitors of zVAD-triggered necroptosis, primary screen, L929 cells. L929 zVAD necroptosis rescue, ATP luminescence, 24 h; with zVAD 60 µM. viability rescue, % at 10 µM. 220,000 tested, 0.38% active;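 active means activation, scaled between plate controls, above about 75%, limit read from the data; inactive means activation under that limit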;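 further: 0% = zVAD with DMSO and 100% = DMSO alone without zVAD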
Dynein transport = inhibitors of GR-EGFP nuclear translocation, primary screen, dynein cargo transport inhibitor project, imaging, high-content, 3617.4 mouse cells; test concentration mostly 20 µM; stimulated with dexamethasone, 1 µM; active compounds read low; z-score, hits read low; 220,000 tested, 0.47% active;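 active means plate z-score of nuclear minus cytoplasmic receptor signal below a set negative limit, without overly bright fluorescence or cell loss, cut at about -3.5 in these data, passing the limit was not always enough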;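 further: z-score of nuclear minus cytoplasmic ring GR-EGFP intensity difference per well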
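Buffer or medium: tet-free, stripped-serum medium; Also added: dexamethasone, 1.0 µM final; Technique: high-content fluorescence imaging after fixation; Times: 48 h induction, 1 h compound, 30 min dex at 37 °C; Read-out: per-cell GR-EGFP intensity, nucleus versus surrounding cytoplasmic ring, well-averaged.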
TNF necrop inh = inhibitors of TNF-alpha triggered necroptosis, primary screen, cell-based, Jurkat FADD-/-, single concentration | activation (protection from cell death), % at 10 µM | 220,000 tested, 0.068% active | Jurkat FADD-/- TNF necroptosis rescue, ATP luminescence, 24 h; 0 = TNF only, 100 = no-TNF cells;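 active means activation, meaning protection from cell death, of at least 50% relative to plate controls; inactive means activation below 50%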;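 further: necroptosis triggered by 40 ng/mL TNF-alpha added together with compound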
HSV replic up = enhancers of HSV replication in host cells, fold increase, host cell viability; HSV replication augmentation in cells; maximum fold increase; 220,000 tested, 0.005% active; AID 1956, 2009; in the data active means maximum fold increase above about 1.5; tested in PC3 cells
Furin inh = human furin inhibitors, primary screen, biochemical, fluorescence intensity. P09958. purified furin, fluorogenic substrate cleavage. inhibition, % at 20 µM or 30 µM. 220,000 tested, 0.061% active. AID 463115, 2010; in the data active means inhibition above about 25%
Target sequence (P09958 108-714 limits assumed): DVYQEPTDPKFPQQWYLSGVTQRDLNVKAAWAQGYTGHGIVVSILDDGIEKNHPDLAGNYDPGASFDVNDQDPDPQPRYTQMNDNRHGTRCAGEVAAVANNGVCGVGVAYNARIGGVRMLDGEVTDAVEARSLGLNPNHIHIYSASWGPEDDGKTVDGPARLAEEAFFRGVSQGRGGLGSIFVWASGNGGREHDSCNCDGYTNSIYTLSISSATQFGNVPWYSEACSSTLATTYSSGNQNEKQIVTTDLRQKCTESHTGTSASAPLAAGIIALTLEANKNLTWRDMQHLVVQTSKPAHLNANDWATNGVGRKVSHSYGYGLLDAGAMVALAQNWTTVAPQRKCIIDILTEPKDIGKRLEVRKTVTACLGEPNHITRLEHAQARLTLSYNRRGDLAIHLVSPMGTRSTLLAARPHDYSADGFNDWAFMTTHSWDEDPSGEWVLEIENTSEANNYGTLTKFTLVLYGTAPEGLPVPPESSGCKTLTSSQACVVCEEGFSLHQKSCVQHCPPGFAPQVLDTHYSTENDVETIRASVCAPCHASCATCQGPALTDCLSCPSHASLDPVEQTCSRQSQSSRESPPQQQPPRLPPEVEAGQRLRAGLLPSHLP
Autophagy mod = autophagy modulators in MEF cells, primary screen, imaging, high-content, MEF GFP-LC3. MEF GFP-LC3 puncta imaging; test concentration mostly 10 µM. calls only at 10 µM (by protocol). 190,000 tested, 0.98% active. AID 463193, 2010;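 active means percentage of spot-positive cells more than 3 SD above its plate mean, without a fluorescence outlier flag or 80% toxicity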;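 further: spot-positive cell cutoff set from DMSO-treated cells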
zVAD death conf = inhibitors of zVAD-triggered necroptosis in L929, confirmation, L929 cells, duplicate runs | AID 463117, 2010 | 760 tested, 16% active | activation (protection from necroptosis), % at 10 µM | shares compounds with zVAD death inh | L929 zVAD-induced necroptosis rescue, ATP luminescence, 24 h;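 active means mean protection from necroptosis of at least 50% over duplicate tests; inactive means mean protection below 50%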;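 further: 0% = cells with zVAD alone and 100% = vehicle cells without zVAD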
Starred values were filed as active, the others as inactive; i = inactive; u = inconclusive; x = no result given; + = active, no number.

SMILES	zVAD death inh	Dynein transport	TNF necrop inh	HSV replic up	Furin inh	Autophagy mod	zVAD death conf
COc1cccc(CN2CCN(C(=S)NCc3ccc(Cl)cc3)CC2)c1	7	-0.31	2	i	-18	i	x
COc1ccccc1NC(=O)/C(=N/OCc1ccc(C#N)cc1)C(C)=O	76*	0.49	-1	i	-16	i	1
CCN(CC)CCNC(=O)c1cc2c(=O)n(C)c3ccccc3c2n1C	77*	-0.78	5	i	-41	i	20
CCC(=O)n1nc(-c2ccccc2)nc1N	0	-1.1	0	i	-12	i	x
Cc1ccc(S(=O)(=O)Nc2cccc3ncccc23)s1	75*	-1	-5	i	-23	i	47
Oc1[nH]c2ccccc2c1/C=N/c1nccs1	76*	-0.45	-4	x	5	i	35
O=C(Nc1ccccc1)N1N=CCC1c1ccccc1 (stereo not given)	85*	-0.58	95*	i	7	i	48
CC1=CC(=O)C(C(C)C)=C/C1=N\OC(=O)c1cccc2nc(C)oc12	87*	-0.36	-2	u	-15	i	4
O=c1[nH]c2ccccc2nc1C(Nc1ccccc1)c1ccccc1 (stereo not given)	0	0.11	0	i	-18	x	x
O=C(O)c1ccc(NS(=O)(=O)c2ccc3c(c2)C(=O)c2ccccc2C3=O)cc1	3	1.2	1	i	-25	i	x
CC(=O)Nc1ccc(/C=N/Nc2nc3ccccc3s2)cc1	82*	-0.38	63*	i	-12	x	83*
CCOC(=O)N1CCN(C(=O)c2cn(CC)c3ccc(S(=O)(=O)N4CC(C)CC(C)C4)cc3c2=O)CC1 (stereo not given)	1	-1.1	-1	x	-24	i	x
COc1ccc(/C=N/Nc2nc3ccccc3[nH]2)cc1OC	79*	-0.48	40	i	10	i	49
NS(=O)(=O)c1cccc(NC(=O)c2cccnc2Oc2ccccc2)c1	0	0.55	1	i	-10	x	x
COc1ccc(CCNC(=O)C/C(C)=N/NC(=O)C(c2ccccc2)c2ccccc2)cc1OC	80*	0.13	36	i	-17	x	10
O=C1CN(c2nc(-c3ccccc3)c3cc(Cl)ccc3n2)c2ccccc2N1	1	5.4	2	i	-7	+	x
CCOc1cc(/C=C2/SC(=S)NC2=O)ccc1OC(=O)c1ccco1	79*	0.61	3	4.6*	7	i	2
Cc1cc(N2CCN(C)CC2)nc2ccc(NC(=S)N3CCCCC3)cc12	6	-1.4	-1	i	-21	i	x
O=c1cc(-c2ccccc2)[nH]c2ccc(F)cc12	-1	0.095	-16	i	-10	i	x
COc1ccccc1NC(=S)N1CCn2cccc2C1c1cccnc1 (stereo not given)	0	0.02	2	i	-9	i	x
COCC(=O)n1nc(-c2ccccc2)nc1NCc1cccs1	82*	-0.7	3	i	-19	i	18
Cc1nc2sc3c(c2c(=O)[nH]1)CCCCC3	1	1.1	3	i	-10	x	x
CCN1/C(=C/c2ccc3ccccc3[n+]2CC)C=Cc2ccccc21	-2	2	-10	i	-5	+	x
COc1cccc(N2CC(O)=C(c3nc4ccccc4c(=O)[nH]3)C2=N)c1	1	-0.13	-9	i	-21	+	x
CCOc1cc(/C=C/C(=O)c2ccc(O)cc2)ccc1OCC(=O)N(C)C	105*	-1.2	8	i	-8	i	25
SMILES	zVAD death inh	Dynein transport	TNF necrop inh	HSV replic up	Furin inh	Autophagy mod	zVAD death conf
Cc1cc(C(=O)N/N=C/c2ccc(-c3ccc(C)c(Cl)c3)o2)n[nH]1	15	-1.9	11	i	-13	x	x
Cc1cc(C(=O)N/N=C/c2ccc(-c3ccccc3Cl)o2)n[nH]1	84*	0.52	30	i	-10	i	38
COc1ccc(/C=N/Nc2nc3ccccc3s2)cc1O	79*	-1.1	59*	i	-5	i	76*
O=C(NCc1cccnc1)c1ccc([N+](=O)[O-])o1	-3	-0.72	-6	i	-18	i	x
O=C(NC1CCCCC1)C(c1ccc(Cl)cc1)N(C(=O)c1ccccn1)c1cccnc1 (stereo not given)	0	-0.42	-1	i	-28	i	x
NC(=O)c1nn(-c2ccc(Cl)cc2Cl)c(=O)cc1O	0	-0.32	0	i	-11	i	x
Nc1nnnn1/N=C/C(Br)=C/c1ccccc1	116*	-3.1	-17	i	-29	i	102*
Cc1csc(N/N=C\c2cccnc2)n1	88*	-0.43	10	i	-7	i	8
COc1ccccc1N1CCN(C2CC(=O)N(C)C2=O)CC1 (stereo not given)	4	-1.2	0	i	-12	i	x
CCc1cccc(CC)c1N(COC)C(=O)Cn1nnc2ccccc21	0	0.19	1	i	-13	i	x
CN(CCOC(=O)CN1C(=O)c2ccccc2C1=O)C1=NS(=O)(=O)c2ccccc21	3	0.42	0	i	-22	i	x
CC(C)C[C@@H](CSc1ccc(Br)cc1)N1CCN(CC(C)C)CCC1=O	1	-0.9	0	i	-29	x	x
O=C1CC(/C=C/c2ccc(Cl)cc2)=Nc2ccccc2N1	77*	-2.1	-1	i	-13	i	1
CCCN1CCN(C(=O)Cn2c(=O)oc3cc(S(=O)(=O)NCc4ccccc4)ccc32)CC1	4	-1.3	1	i	-22	i	x
Cc1cn(-c2cc(C(=O)Nc3ccc(C)c(NC(=O)N4CCNC4=O)c3)cc(C(F)(F)F)c2)cn1	79*	0.013	1	i	-9	x	51*
Nc1[nH]nc2nc(N3CCCC3)nc(-c3ccccc3)c12	16	-0.62	2	i	-12	i	x
CN=CC1=C(O)C(C(=O)OC)C(C)(C)CC1=O (stereo not given)	2	0.054	0	i	-20	i	x
CN=c1scc(-c2cccs2)n1/N=C/c1ccccc1O	0	1	0	i	-4	i	x
CCc1ccc2c(c1)C(=O)C(=O)N2CC(=O)Nc1ccc(NC(=O)c2ccccn2)cc1	78*	-0.91	-2	i	-22	i	24
COc1ccc(CN=Cc2c(O)[nH]c3ccccc23)cc1	4	-0.5	0	i	-14	i	x
